Fewer inactive variants are shown than the library holds.

First the molecules themselves.
B1: tRNA (parent)
chain: GUUCCGUUGGCGUAAUGGUAACGCGUCUCCCUCCUAAGGAGAAGACUGCGGGUUCGAGUCCCGUACGGAACG

In the data set the parent is B1. Description: yeast fitness relative to wild type (ratio to wild type); higher = fitter; tRNA-Arg(CCU), competitive growth, 37 C, YPD. A digest of the protocol: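 Gene amplicons from the start population and from each of six end populations were read by 100-nucleotide paired-end sequencing. Those end populations came from pooled Saccharomyces cerevisiae strains carrying tRNA-Arg(CCU) gene variants at the native locus, competed in YPD at 37°C for 24 hours. Fitness relative to wild type was worked out from changes in genotype frequencies. Genotypes needed ≥ 100 starting reads, and estimates < 0.5 were set to 0.5.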
Turning to G12C G18C G50C, the yeast fitness was at most 0.5.

For the variant G12U G38A G52A G56C, the yeast fitness is at most 0.5.

Take G12C G17C C22A A42C: the yeast fitness is at most 0.5.

Regarding G12A C55U G63C, the yeast fitness was at most 0.5.

With G12C C22G G23A C55A, the yeast fitness was at most 0.5.

In the case of G12A G51A, the yeast fitness turned out to be 0.883.

Regarding G12A G51C, the yeast fitness is 0.662.

Take G12A U13G U19C A21G G52A U59G: the yeast fitness was at most 0.5.

For the variant G12C A20U G25A A36G C46A U54A A70U, the yeast fitness is at most 0.5.

Regarding G12C C22U U28A, the yeast fitness amounted to 0.52.

Regarding G12A U59C, the yeast fitness turned out to be 0.993.

For G12C A20C C31G C66A, the yeast fitness was at most 0.5.

In the case of G12C U13A A20C A21G U26G, the yeast fitness is at most 0.5.

As to G12A U35C, the yeast fitness amounted to 0.83.

Turning to G12C A14G, the yeast fitness is 0.793.

On to G12C C27U G50A, for which the yeast fitness is at most 0.5.

With G12A U28A U54C, the yeast fitness was at most 0.5.

G12C C29G C46G G51A G52A: the yeast fitness is at most 0.5.

Consider G12C C49A, for which the yeast fitness came out at 0.562.

Consider G12C C49U, for which the yeast fitness worked out at 0.893.

In the case of G12C U32G C33G G48C, the yeast fitness is at most 0.5.

With G12A U47G U53A C60A, the yeast fitness is at most 0.5.

G12A C33A G51C: the yeast fitness is at most 0.5.

With G12A U13A A42C A70U, the yeast fitness is at most 0.5.

On to G12A G25A G68C, for which the yeast fitness was 0.645.

As for G12C G48A C66U, the yeast fitness amounted to 0.784.

Turning to G12A G41A G50A, the yeast fitness is at most 0.5.

Take G12C U19A C27G A65C G68A: the yeast fitness was at most 0.5.

Take G12C G17A: the yeast fitness turned out to be 0.673.

As for G12A C31U U53A U54G G58C C62U, the yeast fitness was 0.635.

On to G12A G41A C60G A65G, for which the yeast fitness was 0.559.

As for G12A G48C U54A, the yeast fitness was 0.59.

As to G12A C49A U54A, the yeast fitness was at most 0.5.

As for G12C C34U G44A G52A C55U, the yeast fitness was at most 0.5.

Take G12A G48A A57G G68C: the yeast fitness amounted to 0.569.

For G12C C55G C66U, the yeast fitness is at most 0.5.

Regarding G12A U26A C31G, the yeast fitness was 0.541.

Regarding G12C C31G C33G G48A, the yeast fitness was found to be 0.642.

Turning to G12A U16A G39C U54C C55U, the yeast fitness is at most 0.5.

Consider G12C A40G G58C C61G A65C, for which the yeast fitness is at most 0.5.

Turning to G12C G25A C49U, the yeast fitness was determined as 0.67.

On to G12C A20C G50A C60U, for which the yeast fitness stood at 0.56.

For the variant G12C C27U G58C A69C, the yeast fitness worked out at 0.657.

On to G12U U54C, for which the yeast fitness stood at 0.59.

G12C C22U A43C: the yeast fitness came out at 0.615.

For the variant G12C C34A G44A C46U G68A, the yeast fitness is at most 0.5.

As for G12A G52C, the yeast fitness is 0.668.

As to G12A C55A A65C, the yeast fitness was at most 0.5.

G12C U19A C27G: the yeast fitness worked out at 0.692.

Regarding G12A C49A G68A, the yeast fitness was at most 0.5.

For G12A U19C G23A U32C A43C G48C U64C, the yeast fitness is at most 0.5.

G12C C30G A37U G41A G58C: the yeast fitness was 0.581.

As for G12C C62G, the yeast fitness was 0.739.

G12C A37C A40U C46U: the yeast fitness amounted to 0.59.

For the variant G12C C55U, the yeast fitness came out at 0.734.

As for G12A C33A U54G A70C, the yeast fitness came to 0.541.

For G12A U16A U64G, the yeast fitness was at most 0.5.

G12A U28A A40U: the yeast fitness was found to be 0.647.

For G12C U28C U35A G38A C46G C62U, the yeast fitness is at most 0.5.

For G12C A37C A40U C46U G63A, the yeast fitness is at most 0.5.

Take G12A C30U U47A G67C: the yeast fitness is at most 0.5.

Take G12C C29A A45U G56A: the yeast fitness was at most 0.5.

For the variant G12C G39A A57U, the yeast fitness is at most 0.5.

For the variant G12C A20U C22A, the yeast fitness was 0.927.

With G12A G52C C55U A65U, the yeast fitness is at most 0.5.

On to G12C C30U C34U A42G A57C, for which the yeast fitness was at most 0.5.

G12C A20G C34U C49G: the yeast fitness was determined as 0.711.

For G12C U32G C49G C55A, the yeast fitness was at most 0.5.

For the variant G12A G50U, the yeast fitness was 0.842.

As to G12A G50C, the yeast fitness is 0.757.

For the variant G12A U35A A45C, the yeast fitness came to 0.528.

With G12A U16A, the yeast fitness came out at 0.974.

As to G12A U13G C61U G67C, the yeast fitness came to 0.678.

Turning to G12C A42U, the yeast fitness worked out at 0.698.

As for G12C C31U A57U, the yeast fitness stood at 0.603.

In the case of G12C A14G C22U U54C C61U, the yeast fitness was at most 0.5.

As to G12A U13C C33U C34U A42C G50A, the yeast fitness is at most 0.5.

Regarding G12A C30U C46G, the yeast fitness was at most 0.5.

Take G12A U13A G41C A45C C66U: the yeast fitness is at most 0.5.

Regarding G12C G58C C60A A65C, the yeast fitness is at most 0.5.

For G12C C31U G50A, the yeast fitness worked out at 0.677.

For G12C A21U C34U A42U U64A G68U, the yeast fitness is at most 0.5.

Take G12A U19G A20G U35C A40U: the yeast fitness was at most 0.5.

With G12C A69C, the yeast fitness worked out at 0.806.

Regarding G12C C31U G68C, the yeast fitness amounted to 0.505.

As to G12C G38A A40G A42C, the yeast fitness was at most 0.5.

On to G12C A65G, for which the yeast fitness turned out to be 0.783.

Regarding G12C A65C, the yeast fitness is 0.783.

For the variant G12C C46U, the yeast fitness is 0.815.

Turning to G12C C46A, the yeast fitness came out at 0.928.

With G12C A43G G63A, the yeast fitness amounted to 0.556.

Turning to G12C G18C U54C, the yeast fitness was at most 0.5.

Turning to G12A C46U C62U, the yeast fitness was 0.732.

With G12C G17A C46G C66A, the yeast fitness is at most 0.5.

Take G12C A15G C29U A42U U47C C62U: the yeast fitness is at most 0.5.

With G12A U16G C49U G63A, the yeast fitness was determined as 0.705.

Turning to G12C C33G G44C U54A, the yeast fitness is at most 0.5.

G12A U32C A40G: the yeast fitness was at most 0.5.

Take G12C C22U U54C C61U G68A: the yeast fitness was at most 0.5.

With G12A G48A, the yeast fitness turned out to be 0.819.

G12A U28G U35C: the yeast fitness is at most 0.5.

G12A U16C C55G A65C: the yeast fitness is at most 0.5.

For the variant G12C C31G G51A C55G A57G G68C, the yeast fitness is at most 0.5.

Take G12C C24U G67C: the yeast fitness was determined as 0.536.

With G12C U26A U35A, the yeast fitness was at most 0.5.

G12C A14C C60G: the yeast fitness is 0.618.

As for G12C A14C G56C G58C, the yeast fitness is at most 0.5.

For the variant G12A C33U A36C, the yeast fitness was determined as 0.563.

G12A C34A G51U G58A G63U: the yeast fitness was at most 0.5.

With G12C A20U, the yeast fitness is 0.75.

For the variant G12C A20C, the yeast fitness was 0.699.

Consider G12A G44C C46G, for which the yeast fitness is 0.61.

Regarding G12A G25A U32C, the yeast fitness was 0.749.

Turning to G12A G56A, the yeast fitness is 0.975.

With G12C A14C A20U A21U C33A G48A C62U, the yeast fitness was at most 0.5.

On to G12A U13C U26C G51A, for which the yeast fitness was at most 0.5.

Consider G12C U13C A40U G58C, for which the yeast fitness was at most 0.5.

As to G12A U16C C27A A70C, the yeast fitness is at most 0.5.

With G12C A14G G25A G41C C61U G67A, the yeast fitness worked out at 0.573.

With G12C C29A, the yeast fitness is 0.684.

As to G12C C29U, the yeast fitness was 0.85.

As to G12C U59C A69C, the yeast fitness is 0.665.

In the case of G12C C30U A43G, the yeast fitness was found to be 0.515.

Take G12C U13A G38A: the yeast fitness amounted to 0.576.

With G12C C22U C31A C60G, the yeast fitness is at most 0.5.

Turning to G12A C49U C62A, the yeast fitness stood at 0.625.

As to G12A C34A G52C C60A, the yeast fitness is at most 0.5.

Regarding G12C C31U C62G, the yeast fitness was found to be 0.557.

Regarding G12C U54C, the yeast fitness is 0.702.

Consider G12C U54A, for which the yeast fitness turned out to be 0.701.

Turning to G12A G39A G68A, the yeast fitness turned out to be 0.528.

Turning to G12C C24G G51C C62A U64G, the yeast fitness amounted to 0.59.

With G12A G17C C46U, the yeast fitness was at most 0.5.

Consider G12A C61G C62A A70G, for which the yeast fitness is at most 0.5.

On to G12A U26C C27U C33A A45C C62G A69U, for which the yeast fitness was 0.553.

With U13A A14C C22A C31A A37G C55U A57G, the yeast fitness is at most 0.5.

For G12C G18C, the yeast fitness worked out at 0.55.

For the variant G12U C33U C34G, the yeast fitness is at most 0.5.

Turning to G12C U28A G50A, the yeast fitness was 0.606.

For the variant G12A G38A G48A, the yeast fitness is at most 0.5.

In the case of G12C G41C C66U, the yeast fitness was determined as 0.551.

G12C C27U: the yeast fitness was determined as 0.805.

Take G12C A15U C24A U54A C62U A65G G68A: the yeast fitness is at most 0.5.

G12A C61U: the yeast fitness was found to be 0.924.

Take G12A C61A: the yeast fitness is 0.659.

Turning to G12C C24G C60A, the yeast fitness is at most 0.5.

In the case of G12C A37G G38A A45U, the yeast fitness is 0.506.

G12A C33U C46A C55G: the yeast fitness was at most 0.5.

For the variant G12A U26A C46U, the yeast fitness turned out to be 0.543.

G12C C27A A37G C49U: the yeast fitness was at most 0.5.

In the case of G12A G18C C29U, the yeast fitness came to 0.599.

G12C C46U C49G: the yeast fitness turned out to be 0.622.

Regarding G12A U19G U35C A40U C61A, the yeast fitness is at most 0.5.

Regarding G12C C31G A65C, the yeast fitness was at most 0.5.

As to G12A U19C A21U A45U G50A G68C A69U, the yeast fitness was at most 0.5.

For the variant G12C U13G A15C A36U C55G, the yeast fitness is at most 0.5.

As to G12C C22A, the yeast fitness stood at 1.

Take G12C G56C: the yeast fitness was found to be 0.694.

Take G12C G56A: the yeast fitness worked out at 0.838.

For G12A U19G U35C A40U, the yeast fitness came to 0.521.

In the case of G12A C46G A70G, the yeast fitness came to 0.703.

In the case of G12C C24G, the yeast fitness is 0.622.

For G12C U47C, the yeast fitness amounted to 0.958.

Regarding G12C G50A, the yeast fitness was 0.736.

Regarding G12C G50U, the yeast fitness is 0.836.

Consider G12C U32G C33G, for which the yeast fitness is 0.543.

In the case of G12A C61A G67A, the yeast fitness is at most 0.5.
